Measurements from publication PMC4803553 (Endocrinology and Metabolism, 2016).
Like-named read-outs stand apart in the source and are kept apart here.

What was measured:
[1] = tested on: hemoglobin A1c (HbA1c); format: in vivo, human; settings: mean±SD; for After treatment HbA1c: after 3 months of treatment, kidney transplant patients with diabetes; for Difference of HbA1c (ΔHbA1c): change from baseline to 3 months of treatment
Procedure, shortened: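 Renal allograft recipients with diabetes, all on cyclosporine-based triple maintenance therapy, started a DPP-4 inhibitor after transplant, at full or renally adjusted reduced dose (50 mg once daily). HbA1c was measured by immunoturbidimetry on an automated analyser and reported as NGSP %. Values at baseline and after 3 months of treatment were compared by paired t test; mean±SD.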

[2] = Renal function; format: in vivo, human; settings: follow-up after DPP-4 inhibitor treatment, mean±SD; for Follow-up eGFR: MDRD equation
Procedure, shortened: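 Fasting early-morning antecubital venous blood was taken from renal allograft recipients receiving a DPP-4 inhibitor. Creatinine was measured by the Jaffe method. eGFR was calculated with the Modification of Diet in Renal Disease study equation. Values are reported as mean±SD and were compared across inhibitor groups by one-way ANOVA with Scheffe post hoc tests.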

[3] = cited from earlier work

Follow-up eGFR [2] [mL/min/1.73 m^2] | Follow-up creatinine [2] [mg/dL] | Structure (SMILES) | After treatment HbA1c [1] [%] | Difference of HbA1c (ΔHbA1c) [1] [%] | Difference of HbA1c (ΔHbA1c) ([1]; listed as sitagliptin) | Eliminated in an unchanged form in the urine [3] [%] | Eliminated in an unchanged form via the feces [3] [%] | Renal excretion, share of elimination [3] [%] | Difference of HbA1c (ΔHbA1c) ([1]; listed as vildagliptin)
61.03±16.50 | 1.22 ± 0.82 | N[C@@H](CC(=O)N1CCn2c(nnc2C(F)(F)F)C1)Cc1cc(F)c(F)cc1F [Sitagliptin, sitagliptin] | 7.18±1.21 | -0.53±0.95 | –0.53%±0.95% | 79 |  |  | 
62.82±18.74 | 1.25 ± 0.42 | CC#CCn1c(N2CCC[C@@H](N)C2)nc2c1c(=O)n(Cc1nc(C)c3ccccc3n1)c(=O)n2C [Linagliptin, linagliptin] | 6.79±0.63 | -1.40±1.34 |  |  | 84.7 | 5.4 | 
58.21±17.76 | 1.41 ± 0.95 | N#C[C@@H]1CCCN1C(=O)CNC12CC3CC(CC(O)(C3)C1)C2 [Vildagliptin, vildagliptin] | 7.08±1.81 | -0.38±1.03 |  |  |  |  | –0.38%±1.03%
